Screening results (PubChem)
This is one part of a sample in which hits are shown more often than they occur.
IDH1 R132H inh = inhibitors of IDH1 R132H reductase, primary screen, biochemical, plate reader, single point; 0.18% of 70,000 active; diaphorase/resazurin fluorescence, 60 min; Isocitrate dehydrogenase [NADP] cytoplasmic (Homo sapiens), O75874; inhibition, % at 10 µM; in the data active = inhibition above about 34%; inconclusive = no clear call, values can overlap the other calls; inactive = below about 11%;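 also: 0% = DMSO and 100% = no enzyme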
GASC1 inh = inhibitors of GASC-1 (KDM4C) histone demethylase, primary screen, biochemical, single concentration HTS. Lysine-specific demethylase 4C (Homo sapiens), Q9H3R0. GST-KDM4C 2-372, H3K9me3 peptide, LANCE TR-FRET. inhibition, % at 12.5 µM. 0.15% of 96,000 active. AID 720574, 2013;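 active = mean replicate inhibition above about 25%, with at least 55% of replicates also reaching it, limit read from the data, passing the limit was not always enough; inconclusive = only one of those two conditions met; inactive = neither condition met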
Target sequence (Q9H3R0 2-372 limits assumed): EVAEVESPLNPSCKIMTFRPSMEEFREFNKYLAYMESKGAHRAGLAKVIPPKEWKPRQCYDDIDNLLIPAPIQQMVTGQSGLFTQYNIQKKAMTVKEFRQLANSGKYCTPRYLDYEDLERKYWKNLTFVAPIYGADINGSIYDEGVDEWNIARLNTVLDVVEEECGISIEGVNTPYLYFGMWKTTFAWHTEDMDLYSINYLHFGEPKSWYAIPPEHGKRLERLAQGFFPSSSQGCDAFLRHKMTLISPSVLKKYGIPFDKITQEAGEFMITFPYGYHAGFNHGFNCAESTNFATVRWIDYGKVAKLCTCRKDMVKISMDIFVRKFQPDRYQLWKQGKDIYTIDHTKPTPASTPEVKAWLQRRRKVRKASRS
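Material: GST-tagged GASC-1 (JMJD2C) catalytic fragment, aa 2-372 / Quantity: enzyme final amount 10 nM / Medium: HEPES buffer, pH 7.5, plus ascorbate / Doses: one test concentration per compound / Incubation: 30 min reaction, 60 min detection, RT / Measured by: LANCE TR-FRET / Read-out: inhibition from TR-FRET ratio decrease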
T cruzi growth-1 = T. cruzi intracellular proliferation inhibitors, primary screen, cell-based, beta-gal Tulahuen parasites, NIH3T3 host, luminescence; T. cruzi beta-gal in NIH3T3, GalScreen luminescence, 90 h; inhibition, % at 8.34 µM; 5.9% of 77,000 active;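 active = mean inhibition above about 93%, with at least 55% of replicates each passing it, limit read from the data, passing the limit was not always enough; inconclusive = only one of those two conditions holds; inactive = neither condition holds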
T cruzi growth-2 = T. cruzi intracellular proliferation inhibitors, confirmation, cell-based, NIH3T3 host, beta-gal parasite, luminescence, cherry-pick; T. cruzi beta-gal in NIH3T3, GalScreen luminescence, 90 h; 72% of 5,600 active; shares compounds with T cruzi growth-1; AID 651739, 2012; inhibition, % at 8.35 µM;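 active = mean replicate inhibition above about 95% and at least 55% of replicates individually reaching it, limit read from the data; inconclusive = only one of the two criteria is met; inactive = neither criterion is met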
T cruzi growth-3 = inhibitors of intracellular T. cruzi replication, confirmation, NIH3T3 host cells, beta-gal parasites, cherry-pick, set 2; shares compounds with T cruzi growth-1; T. cruzi beta-gal in NIH3T3, GalScreen luminescence, 90 h; inhibition, % at 2.09 µM; 21% of 5,600 active; AID 651740, 2012;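 active = mean inhibition above about 95%, with at least 55% of replicates also reaching it, limit read from the data; inconclusive = meets just one of the two conditions; inactive = meets neither condition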;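 also: plate controls were neutral control median for no effect and positive control median for full effect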
NIH3T3 tox = cytotoxicity in mouse NIH/3T3 fibroblasts, confirmation, cytotoxicity control for T. cruzi proliferation inhibitor project, cell-based, cherry-pick, single point; shares compounds with T cruzi growth-1; NIH/3T3 viability, CellTiter-Glo ATP luminescence, 90 h; cytotoxicity (signal decrease), % at 8.35 µM; 14% of 5,600 active; AID 651742, 2012;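 active = mean signal decrease across replicates above about 35% based on untreated-well scatter, with enough replicates individually passing, limit read from the data; inconclusive = no rule stated though some were filed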;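 also: 0% = median of neutral control wells and 100% = median of positive control wells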
3T3 cytotox 2 = NIH/3T3 fibroblast cytotoxicity, confirmation, cytotoxicity control, cell-based, cherry-pick, single point, set 2; shares compounds with T cruzi growth-1; NIH/3T3 viability, CellTiter-Glo ATP luminescence, 90 h; inhibition, % at 24.9 µM; 56% of 5,600 active;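 active = mean loss of cell viability signal at or above a set limit, and enough replicates individually reaching it; inconclusive = meets only the mean limit or only the replicate share; inactive = meets neither condition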;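 also: 0% = median of neutral control wells and 100% = median of positive control wells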
* hit, by the source's call; u = inconclusive; x = no result given.

SMILES	IDH1 R132H inh	GASC1 inh	T cruzi growth-1	T cruzi growth-2	T cruzi growth-3	NIH3T3 tox	3T3 cytotox 2
Cc1ccc(C(C)C)cc1OCC(O)Cn1c(C)nc2ccccc21 (stereo not given)	2.6	x	x	x	x	x	x
CN1c2ccc(-c3ccc(F)cc3)cc2[C@H]2[C@H](CCN2C(=O)Nc2cc(F)ccc2F)[C@H]1CO	x	-2.2	15.2	x	x	x	x
C/C=C/c1ccc([C@H]2[C@@H](CO)N(C(=O)CC)C23CN(C(=O)c2ccccc2)C3)cc1	x	0.7	x	x	x	x	x
COc1ccc(NC(=O)Nc2ccc3c(c2)C(=O)N([C@H](C)CO)C[C@H](C)[C@H](CN(C)S(=O)(=O)c2cccs2)OCCCC[C@@H](C)O3)cc1	-2.8	-2.6	-21.5	x	x	x	x
CC(C)C#Cc1ccc2c(c1)O[C@H](CN(C)C(=O)C1CCCCC1)[C@@H](C)CN([C@H](C)CO)S2(=O)=O	x	-3.0	67.9	x	x	x	x
COc1cccc2cc(-c3nnc(SCC(=O)Nc4cccc(SC)c4)n3C)oc12	0.2	x	x	x	x	x	x
N#C[C@H]1N[C@@H](CO)[C@@H]1c1ccc(C#Cc2ccccc2F)cc1	x	-0.6	99.1*	96.6*	91.1	0.2	105.7*
CCCC(=O)Nc1ccc2c(c1)OC[C@H](C)N(C(=O)c1cccnc1)C[C@@H](C)[C@H](OC)CN(C)C2=O	-0.1	0.6	99.8*	61.0	-24.9	11.3	-7.8
Cc1ccc(S(=O)(=O)N(C)C[C@@H]2OCCCC[C@@H](C)Oc3ccc(NS(=O)(=O)c4ccc(Cl)cc4)cc3C(=O)N([C@H](C)CO)C[C@H]2C)cc1	-1.2	-1.2	76.9	x	x	x	x
O=C(C[C@H]1CC[C@H]2[C@@H](COC[C@@H](O)CN2C(=O)Nc2ccc(Cl)c(Cl)c2)O1)NCc1ccccc1	x	-1.0	-3.7	x	x	x	x
C/C=C/c1ccc2c(c1)O[C@@H](CN(C)Cc1ccccc1F)[C@@H](C)CN([C@@H](C)CO)S2(=O)=O	-2.1	-0.4	7.6	x	x	x	x
Cc1ccc(-c2nc(SC(CC(=O)O)c3ccccc3)n[nH]2)cc1 (stereo not given)	-0.6	x	x	x	x	x	x
COc1cc(O)c(C(=O)CCc2ccc(OC)c(OC)c2)c(OC)c1	-0.2	x	x	x	x	x	x
O=C(C[C@H]1CC[C@H]2[C@@H](COC[C@H](O)CN2C(=O)Nc2ccc(Cl)c(Cl)c2)O1)NCc1ccncc1	x	-1.0	153.0*	109.6*	23.7	-2.3	17.7
Cc1cc(N(CC(=O)Nc2ccc(F)c(Cl)c2)S(C)(=O)=O)ccc1Br	-0.2	x	x	x	x	x	x
Cc1ccc(-n2c(SCC(N)=O)nnc2-c2cccs2)cc1	3.3	x	x	x	x	x	x
N#C[C@H]1[C@@H](c2ccc(C3=CCCC3)cc2)[C@H](CO)N1c1nc(-c2ccccc2)cs1	x	-4.3	x	x	x	x	x
C[C@H](CO)N1C[C@H](C)[C@@H](CN(C)C(=O)Nc2ccc3c(c2)OCO3)OCCCC[C@H](C)Oc2ccc(NC(=O)Nc3ccc(C(F)(F)F)cc3)cc2C1=O	-0.7	-0.8	90.5	x	x	x	x
O=S(=O)(c1cccs1)N1CCCCN2[C@H](C1)[C@H](c1ccc(-c3ccccc3)cc1)[C@@H]2CO	x	-1.0	100.8*	107.7*	94.0	14.5	u
C[C@@H]1CN([C@@H](C)CO)S(=O)(=O)c2ccc(-c3cccc(C#N)c3)cc2O[C@H]1CN(C)C(=O)Nc1ccccc1F	x	1.2	86.1	x	x	x	x
O=C(COc1ccc2ccccc2c1)Nc1cccc(NC(=O)c2ccc(Cl)cc2Cl)c1	0.1	x	x	x	x	x	x
C/C=C/c1ccc2c(c1)O[C@H](CN(C)Cc1cccc(F)c1)[C@@H](C)CN([C@H](C)CO)S2(=O)=O	-0.3	0.7	x	x	x	x	x
C[C@H]1CCCCO[C@@H](CN(C)C(=O)Nc2ccc(C(F)(F)F)cc2)[C@@H](C)CN([C@@H](C)CO)C(=O)c2cc(NC(=O)Nc3ccc(C(F)(F)F)cc3)ccc2O1	x	-1.0	125.6*	109.4*	111.2*	-7.1	5.6
CN(C)C(=O)c1ccc(-c2ccc([C@@H]3[C@H]4CN(C(=O)C5CCCC5)CCCCN4[C@H]3CO)cc2)cc1	x	x	114.3*	80.1	59.6	37.6*	37.6*
C[C@H](CO)N1C[C@H](C)[C@@H](CN(C)C(=O)Nc2ccccc2)OCCCC[C@H](C)Oc2ccc(NC(=O)Nc3ccccc3)cc2C1=O	-2.1	-1.9	101.9*	106.6*	7.9	23.1	5.1
SMILES	IDH1 R132H inh	GASC1 inh	T cruzi growth-1	T cruzi growth-2	T cruzi growth-3	NIH3T3 tox	3T3 cytotox 2
Cc1cccc(-c2ccc([C@H]3[C@@H](CO)N4CCCCN(C(=O)c5ccc6c(c5)OCO6)C[C@H]34)cc2)c1	x	-2.0	120.5*	97.9*	105.5*	43.7*	107.2*
O=C(NCCc1ccccc1)[C@@H]1[C@@H](CO)[C@@H]2Cn3c(cccc3=O)[C@H]1N2C(=O)C1CC1	x	-1.5	21.4	x	x	x	x
COc1ccc(CN(C)C[C@@H]2Oc3c(NC(=O)c4ccncc4)cccc3C(=O)N([C@@H](C)CO)C[C@H]2C)cc1	0.7	-0.6	105.3*	85.6	79.5	22.5	26.2*
CCCNC(=O)N(C)C[C@H]1Oc2cc(C#Cc3cccc(F)c3)ccc2S(=O)(=O)N([C@H](C)CO)C[C@@H]1C	0.4	-0.9	113.7*	94.1	56.9	25.4	59.9*
CCC(=O)N(C)C[C@@H]1Oc2cc(C#Cc3ccccc3)ccc2S(=O)(=O)N([C@H](C)CO)C[C@@H]1C	0.4	-2.1	x	x	x	x	x
Cn1c(=O)[nH]c(=O)c2c1ncn2CC(=O)NCc1ccco1	0.4	x	x	x	x	x	x
COc1ccc(OCC(=O)Nc2ccc(NC(=O)c3ccco3)c(OC)c2)cc1	0.0	x	x	x	x	x	x
O=C(c1ccc2c(c1)OCO2)N1CCCCN2[C@@H](CO)[C@H](c3ccc(-c4ccccc4)cc3)[C@@H]2C1	x	-0.6	54.3	x	x	x	x
COCC#Cc1ccc2c(c1)O[C@@H](CN(C)Cc1ccccc1F)[C@@H](C)CN([C@H](C)CO)S2(=O)=O	-0.1	0.8	5.3	x	x	x	x
COc1ccc(C2C(C#N)=C(N)Oc3n[nH]c(-c4ccccc4)c32)cc1CSc1ccccn1 (stereo not given)	-0.6	x	x	x	x	x	x
O=C(CC1CC1)N1CC2(C1)[C@H](c1ccccc1)[C@@H](CO)N2Cc1cccc(F)c1	x	0.3	x	x	x	x	x
O=S(=O)(c1cccs1)N1CCCCN2[C@H](C1)[C@@H](c1ccc(Br)cc1)[C@@H]2CO	x	-0.2	102.7*	103.7*	15.3	u	11.1
COc1ccc(C(c2cn(C)c3ccccc23)c2cn(C)c3ccccc23)c(OC)c1OC	-0.7	x	x	x	x	x	x
